Bioassay records (PubChem BioAssay)
Rev-RRE block – HIV Rev-RRE protein-RNA interaction inhibition. P05866. Rev peptide-RRE RNA binding, FRET. inhibition, % at 8 µM. hit rate 0.79% among 97,000. AID 704;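 active = inhibition above the screen-wide mean plus 3 SD, cut at about 35% in these data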;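 note: 0% = median DMSO wells and 100% = median Neomycin B control wells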
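Assay system: Rev peptide and RRE RNA, both fluorescently labelled; times: 5 min preincubation and 15 min binding, 25 °C; detection: FRET, ex 480 nm, em 540 and 671 nm; read-out basis: % inhibition from 671/540 nm acceptor-to-donor ratio, scaled between controls; benchmarks: DMSO low control, neomycin B high control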
Pyk2 oligo antag – antagonists of human Pyk2 oligomerization; Q293 cells, Pyk2 FERM NanoBiT luminescence; active compounds read low; z-score (the deposit names both 25 µM and 10 µM); hit rate 0.83% among 99,000; AID 1347419;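 active = Z-score of -3 or lower, scaled per plate to the spread of control and sample wells; inactive = z-score above -3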;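 note: negative z-score means lost luminescence so less FERM oligomerization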
LYP act – activators of human LYP (PTPN22) phosphatase; Q9Y2R2; recombinant LYP, DiFMUP fluorescence; 0 = plate median, 100 = signal doubled; activation, % at 2 µM; hit rate 0.11% among 96,000; AID 697;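 active = activation at 2 µM above a set limit, the mean plus 5 SD, cut at about 37% in these data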
Target sequence (Q9Y2R2 whole entry, looked up): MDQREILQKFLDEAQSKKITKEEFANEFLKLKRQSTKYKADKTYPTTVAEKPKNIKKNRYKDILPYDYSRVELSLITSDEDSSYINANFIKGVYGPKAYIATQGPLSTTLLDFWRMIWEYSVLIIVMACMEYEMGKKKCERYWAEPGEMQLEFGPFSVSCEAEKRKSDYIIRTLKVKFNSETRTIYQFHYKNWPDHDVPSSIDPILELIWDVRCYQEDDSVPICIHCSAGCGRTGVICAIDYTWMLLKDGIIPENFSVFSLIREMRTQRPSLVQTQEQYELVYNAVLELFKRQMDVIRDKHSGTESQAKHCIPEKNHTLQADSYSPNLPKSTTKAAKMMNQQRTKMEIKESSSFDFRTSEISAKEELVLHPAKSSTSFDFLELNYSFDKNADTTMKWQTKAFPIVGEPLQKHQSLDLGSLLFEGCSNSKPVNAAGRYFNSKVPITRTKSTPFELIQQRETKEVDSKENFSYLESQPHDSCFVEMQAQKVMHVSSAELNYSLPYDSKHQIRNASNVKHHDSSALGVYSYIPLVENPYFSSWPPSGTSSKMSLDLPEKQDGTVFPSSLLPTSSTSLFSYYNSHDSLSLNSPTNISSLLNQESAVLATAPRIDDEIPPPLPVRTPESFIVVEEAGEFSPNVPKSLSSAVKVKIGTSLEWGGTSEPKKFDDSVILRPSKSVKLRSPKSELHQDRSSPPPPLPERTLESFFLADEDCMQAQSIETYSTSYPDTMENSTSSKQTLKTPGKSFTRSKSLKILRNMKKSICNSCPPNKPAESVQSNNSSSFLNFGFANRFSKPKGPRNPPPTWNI
LYP inh 2 – inhibitors of human LYP (PTPN22) phosphatase; Q9Y2R2; recombinant LYP catalytic domain, DiFMUP fluorescence; inhibition, % at 2 µM; hit rate 0.21% among 96,000; AID 640;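 active = inhibition at 2 µM at or above a set limit, the screen mean plus 3 SD, cut at about 24% in these data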;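 note: 0% = DMSO with enzyme and 100% = enzyme fully blocked by orthovanadate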
Active calls of the source: *; . = no result shown; [ ] = dose if it differs, or a comment. An excerpt weighted towards active compounds, which were near 1.8% of everything screened.

SMILES	Rev-RRE block	Pyk2 oligo antag	LYP act	LYP inh 2
COc1cc(CNc2ccccc2Oc2cc(=O)n(C)c(=O)n2C)cc(OC)c1OC	-0.2	0.36	-1.3	3.0
CCOC(=O)C1=C(C)N=c2s/c(=C/c3ccco3)c(=O)n2C1c1cccc(OC)c1 (configuration not stated)	15.2	.	-14.2	13.8
Cc1nc(SCc2c(F)cccc2Cl)c2c(=O)n(C)c(=O)n(C)c2n1	10.7	.	-6.6	6.0
Cc1cc2nnn(-c3nnc(-c4ccccc4)c4ccccc34)c2cc1C	4.4	-0.74	4.6	0.3
CS(=O)(=O)N(CC(=O)Nc1ccc(CC#N)cc1)c1ccc(C23CC4CC(CC(C4)C2)C3)cc1	0.4	-1.04	3.5	1.8
O=C(NCC1CCCO1)C1CCN(C(=O)c2ccc(Br)cc2)CC1 (configuration not stated)	6.3	-0.38	3.5	-9.4
CC1(C)CC(=O)C2=C(C1)Nc1ccccc1N=C2	44.7*	.	5.5	-7.8
Cc1ccc(N2C(=O)CC(n3nc(C)cc3C)C2=O)cc1 (configuration not stated)	1.2	0.46	-5.0	4.6
Cc1cccc(N/C=C/c2onc(C)c2[N+](=O)[O-])c1	95.1*[fluorescence artefact?]	-0.86	-4.7	8.1
Cc1onc(-c2ccccc2Cl)c1C(=O)Nc1nnc(-c2ccc(F)cc2)s1	12.6	.	7.6	-10.2
O=C1c2cccc3c(O)ccc(c23)C(=O)N1Cc1ccccc1	130.5*[fluorescence artefact?]	-0.09	4.1	-5.8
O=C1c2cccc3c([N+](=O)[O-])ccc(c23)C(=O)N1c1ccc(Cl)cn1	69.0*	-2.35	-1.6	5.0
Cc1ccc(NC(=O)CN2C(=O)S/C(=C/c3ccc(-c4cc(C(=O)O)ccc4C)o3)C2=O)cc1C	10.6	0.6	-33.3	34.8*
N#CCCn1cc(/C=N/O)c(-c2ccc(Cl)cc2)n1	7.4	-3.52*	-11.6	13.8
CCOc1ccc(-c2nc(N)ncc2-c2ccccc2)c(O)c1	18.4	-2.53	-0.6	4.2
CCS(=O)(=O)NCCc1cc2ccc(C)cc2[nH]c1=O	5.8	5.12	-2.8	-0.3
COc1cc(NC(=O)c2c3c(nc4ccccc24)CCC3)cc(OC)c1	3.3	0.03	2.3	3.0
O=[N+]([O-])c1ccc(N/N=C/c2c[nH]c3ccccc23)cc1	58.4*[fluorescence artefact?]	-0.91	5.1	-0.2
CC1CN(S(=O)(=O)c2ccccc2)CC(C)O1 (configuration not stated)	8.4	-0.34	-3.0	2.3
COc1ccc2nc3sc(C(=O)NCc4cccs4)c(N)c3cc2c1	39.7*	.	-9.9	10.1
CCCCN(CCCC)S(=O)(=O)c1ccc(NC(=O)c2cccs2)cc1	16.6	-3.16*	-13.1	12.2
COc1cccc(C2C(C#N)=C(N)OC(C(C)(C)C)=C2C#N)c1 (configuration not stated)	9.6	0.44	-3.6	3.3
CNC(=S)NNC(=O)c1cccn(Cc2ccc(Cl)cc2Cl)c1=O	2.5	.	-52.7	53.8*
CCCCN(C(=O)CSc1nnc(Nc2ccc(C)c(C)c2)s1)c1c(N)n(Cc2ccccc2)c(=O)[nH]c1=O	10.2	-1.56	-25.2	26.5*
CCOC(=O)c1c(-c2cccs2)csc1NC(=O)CN(CC)CC	17.0	-3.62*	0.7	0.7
SMILES	Rev-RRE block	Pyk2 oligo antag	LYP act	LYP inh 2
COc1ccc(N=C2S/C(=C\c3ccc(N4CCOCC4)o3)C(=O)N2CCc2c[nH]c3ccccc23)cc1	131.3*[fluorescence artefact?]	-2.38	-14.2	16.4
Cc1cccc(/C=C2/S/C(=N/N=C3\CC4CCC3(C)C4(C)C)NC2=O)c1 (configuration not stated)	3.8	-1.36	-5.0	8.9
Cc1cc2c(cc1C)N(C(=O)CSC1=NCCS1)C(C)(C)c1ssc(=S)c1-2	-2.4	-0.43	-23.4	27.3*
CCCCCCc1cc2cc(-c3nnc(-c4cc(OC)c(OC)c(OC)c4)o3)c(=O)oc2cc1O	134.9*[fluorescence artefact?]	.	-43.0	42.8*
CCCOc1ccc(C(C)=O)cc1CSc1nc(O)cc(=O)[nH]1	0.3	0.7	7.6	-7.2
CCCc1ccc(Oc2cn[nH]c2-c2ccc(O)c(C)c2O)cc1	.	-3.52*	.	.
Fc1ccc(Sc2nc(-c3ccccc3)nnc2C(F)(F)F)cc1	12.1	-0.86	0.2	3.1
N#CC(C(=O)NCCc1ccccc1)c1nc2ccccc2nc1N1CCCCC1 (configuration not stated)	8.0	0.85	-4.1	0.9
CCCCC(=O)NC(c1cccc([N+](=O)[O-])c1)c1c(OC(C)=O)ccc2ccccc12 (configuration not stated)	0.5	-4.27*	13.0	-12.4
COc1ccc(S(=O)(=O)c2c(N)n(Cc3ccco3)c3nc4ccccc4nc23)cc1	52.9*	0.92	-5.2	3.9
O=C(O)c1ccc(NS(=O)(=O)c2cc(Cl)ccc2Cl)cc1O	-0.7	-0.4	-3.3	-0.8
